Measurements from different studies.
Each line is one published result; the experiments were not run side by side.
Target: Atypical kinase COQ8A, mitochondrial (COQ8A, Homo sapiens, UniProt Q8NI60)

| Compound | observed | technique | concentration | remaining binding [%] |
| --- | --- | --- | --- | --- |
| c1cncc(-c2cccc(Nc3nccc(NC4CCCCC4)n3)c2)c1 | binding | competition with immobilised ligand | 10 µM | 81 |
| Cc1cc(NC(=O)c2cccc(S(F)(F)(F)(F)F)c2)cc(-n2ccn3nc(-c4cccnc4)cc23)c1 | cell-free assay | competition with immobilised ligand | 1 µM | 82.8 |
| CNC(=O)[C@@H]1CC[C@@H](n2c(-c3ccc4cnccc4c3)nc3ccc(C(=O)NCc4cccc(C(N)=O)c4)cc32)C1 | binding | competition with immobilised ligand | 1 µM | 100 |
| CN(CCCC(F)(F)F)c1nccc(-c2cnn3ncccc23)n1 | binding | – | 1 µM | 99 |
| C=CC(=O)N1CCC(C(=O)NCC(=O)N2CCN(c3nc(-c4cnc(N)nc4C(F)F)nc(N4CCOCC4)n3)CC2)CC1 | binding | competition with immobilised ligand | 1 µM | 78 |
| C[C@@H]1CN(c2cc(-c3nn(C)c4ccc(OC5(C)CC5)cc34)ncn2)C[C@H](C)O1 | cell-free assay | competition with immobilised ligand | 1 µM | 100 |
| CN(C)c1nccc(-c2cnc3ncccn23)n1 | binding | – | 1 µM | 100 |
| COc1cnc(Nc2cccc(S(N)(=O)=O)c2)nc1N1CCN(c2ccccc2)C(=O)C1 | binding | competition with immobilised ligand | 1 µM | 100 |
| Cn1nc(C(F)(F)F)cc1-c1cnc(N2CCc3cc(S(=O)(=O)Nc4c(F)cc(Cl)cc4F)cc(N4CCCC4=O)c32)nc1 | cell-free assay | competition with immobilised ligand | 1 µM | 100 |
| N[C@H]1CCN(c2nccc(-c3cnn4ncccc34)n2)C1 | binding | – | 1 µM | 79 |
| O=C(NCCCN1CCOCC1)c1ccc(Nc2ncc(Cl)c(-c3ccc(Cl)s3)n2)cc1 | binding | competition with immobilised ligand | 1 µM | 100 |
| O=C(Nc1c[nH]nc1C(=O)NC1CCNCC1)c1cc(F)cc(F)c1 | binding | competition with immobilised ligand | 1 µM | 100 |
| NS(=O)(=O)c1cc(NC(=O)C2(c3ccccc3Cl)CC2)ccc1Oc1cccc(Cl)c1 | cell-free assay | competition with immobilised ligand | 1 µM | 100 |
| O=C(c1ccc(Nc2nccc(-c3cc4ccccc4s3)n2)cc1)N1CCC(N2CCCC2)CC1 | binding | competition with immobilised ligand | 1 µM | 88 |
| CN(C)c1nccc(-c2cnn3ncccc23)n1 | binding | – | 1 µM | 88 |
| Cc1nc(Cc2cccc(C(F)(F)F)c2)sc1-c1ccc(C(N)=O)nc1 | cell-free assay | competition with immobilised ligand | 1 µM | 62 |
| Nc1ncc2c(n1)-c1c([nH]c3ccc(C#CC4CC4)cc13)CCCC2 | binding | competition with immobilised ligand | 1 µM | 96 |
| C[C@@H]1CN(c2ccc3ncc(-c4ccc5[nH]nc(C6CC6)c5c4)n3n2)C[C@H](C)O1 | binding | competition with immobilised ligand | 0.5 µM | 100 |
| CCC(=O)N[C@@H]1CC[C@H](C(=O)N(C)c2ccc(-c3nc4ccccc4o3)cc2)C1 | cell-free assay | competition with immobilised ligand | 1 µM | 99 |
| c1cnn2ncc(-c3ccnc(N4CCC45COC5)n3)c2c1 | binding | – | 1 µM | 100 |
| O=C(NCCCN1CCOCC1)c1ccc(Nc2nccc(-c3cc4ccccc4s3)n2)cc1 | binding | competition with immobilised ligand | 1 µM | 90 |
| O=C(N[C@H]1CCCCC/C=C\C2C[C@@]2(C(=O)O)NC(=O)[C@@H]2C[C@@H](Oc3ccncc3)CN2C1=O)OC1CCCC1 (some centres unmarked) | binding | competition with immobilised ligand | 1 µM | 90 |
| C[C@H]1CCN(c2nccc(-c3cnn4ncccc34)n2)C1 | binding | – | 1 µM | 100 |
